In the library only some 2.5% were active in any assay of this set; here they are far more common.
MC4R ag barr – MC4R agonists recruiting beta-arrestin, primary screen, cell-based, luminescence, agonist arm of biased-ligand search; Melanocortin receptor 4 (Homo sapiens), P32245; U2OS MC4R beta-arrestin complementation; percent of melanotan II response, DMSO zero; activation, % at 8.9 µM; hit rate 0.98% among 360,000;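 active = activation above a per-plate cutoff, the mean activation of sample wells on that plate plus 3 SD, cut at about 8% in these data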
Granule exo inh – LAMP-1 surface exposure blockers, TALL-104 cells – cell-based, flow cytometry, MLPCN library, primary screen; TALL-104 LAMP-1 surface exposure; cells stimulated with thapsigargin and PMA; inhibition, % at 10 µM; hit rate 0.66% among 360,000; AID 651702, 2012;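 active = inhibition above about 55%, limit read from the data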
NTR1 ag – agonists of human NTR1, primary screen, imaging, U2OS cells, beta-arrestin-GFP, high content. NTR1-U2OS beta-arrestin-GFP spot imaging, agonist mode. activation, % at 20 µM. hit rate 0.17% among 330,000;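 active = activation at or above 40% of the spot to cytoplasm intensity ratio, with at least 20 cells analyzed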;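 also: 0% = DMSO without peptide and 100% = 100 nM NTR1 peptide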
Bfl-1 A1 inh – caspase 3/7 activation in MEF A1-2A-BIM cells, primary screen, A1 inhibitor project, cell-based, luminescence, HTS; Caspase-Glo 3/7 luminescence, 3 h; percent of clofoctol response, vehicle zero; caspase activation, % (test concentration not listed); hit rate 0.066% among 330,000;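 active = over half of replicate activation scores above 10%, or exactly half above 10 with the replicate mean above 10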
MC4R antag cAMP – MC4R antagonists of cAMP signaling, primary screen, cell-based, TR-FRET, antagonist arm of biased-ligand search; MC4R-expressing cells, MTII-stimulated cAMP, LANCE TR-FRET; hit rate 0.48% among 360,000; Melanocortin receptor 4 (Homo sapiens), P32245; AID 540295, 2011; inhibition, % at 6.5 µM;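 active = inhibition above its plate's cutoff, the mean of tested wells on that plate plus 3 SD, cut at about 29% in these data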;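 also: 0% = Melanotan II alone and 100% = Melanotan II plus saturating MCL0020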
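Material: human MC4R-expressing U2OS cells. Probe or stimulus: Melanotan II challenge. Dosing: 6.5 µM single dose. Times: 30-min compound, 1-h challenge, 1-h detection, room temperature. Technique: TR-FRET with Eu-cAMP and labeled anti-cAMP, 671 nm. Replication: singlicate.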
HGIII-sPLA2 inh – human group III sPLA2 inhibitors, primary screen, biochemical, QFRET, BODIPY PC-A2 liposome substrate; Group 3 secretory phospholipase A2 (Homo sapiens), Q9NZ20; QFRET BODIPY PC-A2 liposome hydrolysis, fluorescence; inhibition, % at 12.2 µM; hit rate 0.56% among 370,000; AID 743126, 2013;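 active = inhibition above mean plus 3 SD of compounds lying within the high and low control bounds, cut at about 19% in these data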;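 also: 0% = median of test compound wells and 100% = no enzyme DMSO wells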
Target sequence (Q9NZ20 whole entry, looked up): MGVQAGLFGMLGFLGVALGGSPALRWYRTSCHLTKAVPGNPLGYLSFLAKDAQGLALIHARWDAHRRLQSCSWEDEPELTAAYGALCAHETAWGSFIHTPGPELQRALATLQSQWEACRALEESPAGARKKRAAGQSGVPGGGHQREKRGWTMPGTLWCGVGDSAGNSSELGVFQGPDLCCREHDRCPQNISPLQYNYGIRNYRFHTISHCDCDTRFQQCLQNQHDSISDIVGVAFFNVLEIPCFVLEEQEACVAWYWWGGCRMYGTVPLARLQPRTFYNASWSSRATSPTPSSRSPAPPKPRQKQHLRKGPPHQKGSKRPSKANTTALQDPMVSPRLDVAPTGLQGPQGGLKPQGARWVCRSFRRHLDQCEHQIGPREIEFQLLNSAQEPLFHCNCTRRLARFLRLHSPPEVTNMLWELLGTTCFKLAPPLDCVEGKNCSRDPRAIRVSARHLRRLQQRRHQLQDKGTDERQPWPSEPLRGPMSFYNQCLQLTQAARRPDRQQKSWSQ
MC4R barr ag – MC4R beta-arrestin agonists, retest, confirmation, cell-based, luminescence, U2OS. shares compounds with MC4R ag barr. U2OS MC4R beta-arrestin recruitment; scaled DMSO 0%, Melanotan II 100%. activation, % at 8.9 µM. hit rate 31% among 2,400;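 active = mean activation across replicates above the hit cutoff set in the earlier primary screen, cut at about 8% in these data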
MOR DOR agonist – agonists of MOR-DOR heterodimerization, counter-screen for MC4R biased agonist project, cell-based, luminescence; hit rate 5.8% among 2,400; U2OS PathHunter beta-arrestin, beta-gal luminescence; percent of deltorphin B response, DMSO zero; activation, % at 9.2 µM; shares compounds with MC4R ag barr;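 active = mean activation across replicates exceeds the hit threshold derived in the earlier primary screen, cut at about 18% in these data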;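 also: 100% = deltorphin B at 0.9 µM final and 0% = DMSO alone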
An asterisk follows results filed as active; / = no result shown.

SMILES	MC4R ag barr	Granule exo inh	NTR1 ag	Bfl-1 A1 inh	MC4R antag cAMP	HGIII-sPLA2 inh	MC4R barr ag	MOR DOR agonist
Cc1ccc2c(Cl)cc(Cl)c(OCC(=O)NC(=O)NCc3ccco3)c2n1	11*	8	-1	0	12	1	2	3
COc1ccc(-c2cc(NC=O)c3ncc(-c4cccc(C(F)(F)F)c4)n3c2)c(OC)c1	20*	12	/	/	-27	-6	13*	1
C=CC[C@@H](CC(=O)N[C@@H](CO)Cc1ccccc1)C(=O)N[C@@H](COC(=O)[C@@H](CC=C)Cc1ccc(F)cc1)Cc1c[nH]c2ccccc12	20*	2	4	2	14	-71	4	13
CC(=O)Nc1cc(-c2ccoc2)cn2c(-c3ccccc3)cnc12	11*	4	/	/	12	-5	15*	3
c1ccc(COc2ncnc3c2ncn3CCCNCC(c2ccccc2)c2ccccc2)cc1	13*	53	/	/	6	-10	11*	30*
C=CC[C@H](CC(=O)N[C@H](CO)Cc1ccccc1)C(=O)N[C@H](COC(=O)[C@@H](CC=C)Cc1ccc(F)cc1)Cc1c[nH]c2ccccc12	-1	-9	/	/	-4	/	/	/
CC(C)c1ccc(NS(=O)(=O)c2ccc(-n3cccn3)cc2)cc1	13*	5	10	0	3	-21	17*	11
COC(=O)c1cc(-c2cc3ccccc3s2)c(=O)n2c1CCC2	/	/	/	/	/	-3	/	/
CCOc1cc(/C=N\NC(=O)c2ccc(NC(=O)C(C)(C)C)cc2)ccc1OC(=O)c1cccc(C)c1	18*	0	4	0	4	0	4	5
Cc1ccc(S(=O)(=O)Nc2cc(=O)[nH]c(SCc3ccc(Cl)cc3)n2)cc1	19*	0	/	1	9	-35	7	2
CCCC1CCC2(CC1)CCC2OC(=S)NCc1cccc(OC)c1 (stereo unspecified)	/	/	/	/	/	-13	/	/
CC(=O)O[C@H]1[C@H](OC(C)=O)C[C@]2(OC(C)=O)C[C@H]1OC2=O	/	/	/	/	/	6	/	/
Cc1ccc2[nH]c(=O)c3cc(C(=O)N(CCCOC(C)C)Cc4ccco4)sc3c2c1	35*	-6	23	-1	-3	-2	34*	8
O=c1cc(NS(=O)(=O)c2ccccc2)nc(SCc2c(Cl)cccc2Cl)[nH]1	-2	-2	-1	1	2	-11	/	/
COc1cccc(-c2cc(-c3cccnc3)nc(N)c2C#N)c1	1	-6	4	0	-1	-6	/	/
Cc1cccc2c1nc(-c1ccccc1)n1nnnc21	13*	-2	4	1	-4	0	2	4
C=CCC[C@H](Cc1ccc(F)cc1)C(=O)OC[C@H](Cc1c[nH]c2ccccc12)NC(=O)[C@@H](CC=C)CC(=O)N[C@@H](CO)Cc1ccccc1	24*	-4	2	1	8	-9	15*	9
O=C(COC(=O)c1n[nH]c2ccccc12)NC(=O)NC12CC3CC(CC(C3)C1)C2	18*	-4	8	0	2	-11	3	7
COc1ccccc1CC(=O)Nc1ccc(-c2noc(COc3ccc(Cl)c(C)c3)n2)cc1	10*	-1	7	0	9	3	1	7
COc1ccccc1-c1cc(NC(C)=O)c2ncc(-c3cccc(C(F)(F)F)c3)n2c1	25*	47	/	/	10	-14	22*	4
Cc1cccc(-n2nnnc2SCC(=O)c2cc(C)n(Cc3ccco3)c2C)c1	27*	-1	12	-1	6	-8	16*	4
CC(=O)Nc1cc(-c2ccc(C(=O)N3CCOCC3)cc2)cn2c(-c3cccc(C(F)(F)F)c3)cnc12	5	-7	/	/	20	6	/	/
C[C@H]1[C@@H](OC(=O)NCc2cccs2)CC[C@@]23CCCN2C(=O)CCC[C@@H]13	/	/	/	/	/	0	/	/
COc1ccc(-c2cc(NC(C)=O)c3ncc(-c4ccc(OC)c(OC)c4)n3c2)c(OC)c1	6	-6	/	/	-14	-7	/	/
COc1ccc(-c2cc(NC(C)=O)c3ncc(-c4cccc(C(F)(F)F)c4)n3c2)c(OC)c1	26*	28	/	/	1	-9	25*	3
SMILES	MC4R ag barr	Granule exo inh	NTR1 ag	Bfl-1 A1 inh	MC4R antag cAMP	HGIII-sPLA2 inh	MC4R barr ag	MOR DOR agonist
O=c1cc(-c2ccccc2)oc2ccc3ccccc3c12	10.0*	2	/	/	3	-4	9.5*	4
Cc1cccc2c1nc(-c1ccccc1)n1cnnc21	0	-1	4	0	14	3	/	/
C#CCN(C[C@H]1[C@H](OC(=O)NCCCCCC)[C@H](OC(=O)NCCCCCC)CN(C(=O)OC(C)C)N1C(=O)OC(C)C)S(=O)(=O)c1ccc(C)cc1	/	/	/	/	/	-6	/	/
Cc1ccc2nc(Cl)c3cc(C(=O)N(CCN(C)C)Cc4ccco4)sc3c2c1	2	38	4	1	-1	4	/	/
CSCCCNC(=O)c1cn(C(C)c2ccccc2)nn1 (stereo unspecified)	/	/	/	/	/	10	/	/
C=CCC[C@H](Cc1ccc(F)cc1)C(=O)OC[C@H](Cc1c[nH]c2ccccc12)NC(=O)[C@H](CC=C)CC(=O)N[C@H](CO)Cc1ccccc1	11*	-5	2	2	19	-67	2	5
CON(Cc1ccccc1)S(=O)(=O)c1ccccc1Br	/	/	/	/	/	1	/	/
COc1ccc(CCNC(=O)c2ccc3c(c2)ncn3C2CCCCC2)cc1	/	/	/	/	/	-2	/	/
CC(=O)Nc1ccc(C(=O)CSc2cc(C)c3cccc(C)c3n2)cc1	28*	2	17	0	-4	-12	3	4
CC(=O)Nc1cc(-c2cccnc2)cn2c(-c3cccc(C(F)(F)F)c3)cnc12	28*	-8	/	/	5	-6	29*	2
N#Cc1c(-c2cccc(Br)c2)cc(-c2cccnc2)nc1N	32*	1	8	0	9	2	6	16
